According to ChEMBL document CHEMBL1140914, “Synthesis and in vitro and in vivo evaluation of 18F-labeled positron emission tomography (PET) ligands for imaging the vesicular acetylcholine transporter” (J Med Chem, 2009):

Assays:
[1] = system: Lung; experiment: Drug uptake in Sprague-Dawley rat lung at 25 to 35 uCi, iv after 30 mins postinjection by […]; assay type: ADME, organism-based; details: in vivo, 0.5 h
How it was run: (§1)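 Mature male Sprague-Dawley rats (250–400 g) under 2–3% isoflurane got 25–35 μCi tracer in 100–150 μL saline via tail vein. Groups of at least 4 were euthanized at 5 min, 30 min, 1 h or 2 h. Brain was dissected into regions, and tissues were weighed and gamma counted against an injectate standard. Values are %ID/g, mean ± SD.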

[2] = system: Kidney; experiment: Drug uptake in Sprague-Dawley rat kidney at 25 to 35 uCi, iv after 2 hrs postinjection by […]; assay type: ADME, organism-based; details: in vivo; how it was run: as §1
[3] = system: Liver; experiment: Drug uptake in Sprague-Dawley rat liver at 25 to 35 uCi, iv after 2 hrs postinjection by […]; assay type: ADME, organism-based; details: in vivo; how it was run: as §1
[4] = system: Blood; experiment: Drug uptake in Sprague-Dawley rat blood at 25 to 35 uCi, iv after 2 hrs postinjection by […]; assay type: ADME, organism-based; details: in vivo; how it was run: as §1
[5] = system: Lung; experiment: Drug uptake in Sprague-Dawley rat lung at 25 to 35 uCi, iv after 1 hr postinjection by […]; assay type: ADME, organism-based; details: in vivo; how it was run: as §1
[6] = system: Heart; experiment: Drug uptake in Sprague-Dawley rat heart at 25 to 35 uCi, iv after 30 mins postinjection by […]; assay type: ADME, organism-based; details: in vivo, 0.5 h; how it was run: as §1
[7] = system: Muscle tissue; experiment: Drug uptake in Sprague-Dawley rat muscle at 25 to 35 uCi, iv after 30 mins postinjection by […]; assay type: ADME, organism-based; details: in vivo, 0.5 h; how it was run: as §1
[8] = system: Heart; experiment: Drug uptake in Sprague-Dawley rat heart at 25 to 35 uCi, iv after 2 hrs postinjection by […]; assay type: ADME, organism-based; details: in vivo; how it was run: as §1
[9] = Drug uptake in Sprague-Dawley rat fat at 25 to 35 uCi, iv after 2 hrs postinjection by […]; assay type: ADME, organism-based, Adipose tissue; details: in vivo; how it was run: as §1
[10] = system: Kidney; experiment: Drug uptake in Sprague-Dawley rat kidney at 25 to 35 uCi, iv after 5 mins postinjection by […]; assay type: ADME, organism-based; details: in vivo; how it was run: as §1
[11] = system: Brain; experiment: Drug uptake in Sprague-Dawley rat brain at 25 to 35 uCi, iv after 5 mins postinjection by […]; assay type: ADME, organism-based; details: in vivo; how it was run: as §1
[12] = Drug uptake in Sprague-Dawley rat fat at 25 to 35 uCi, iv after 30 mins postinjection by […]; assay type: ADME, organism-based, Adipose tissue; details: in vivo, 0.5 h; how it was run: as §1
[13] = system: Brain; experiment: Drug uptake in Sprague-Dawley rat brain at 25 to 35 uCi, iv after 2 hrs postinjection by […]; assay type: ADME, organism-based; details: in vivo; how it was run: as §1
[14] = system: Cerebellum; experiment: Drug uptake in Sprague-Dawley rat brain cerebellum at 25 to 35 uCi, iv after 5 mins postinjection by […]; assay type: ADME, organism-based; details: in vivo; how it was run: as §1
[15] = system: Kidney; experiment: Drug uptake in Sprague-Dawley rat kidney at 25 to 35 uCi, iv after 1 hr postinjection by […]; assay type: ADME, organism-based; details: in vivo; how it was run: as §1
[16] = system: Brain; experiment: Drug uptake in Sprague-Dawley rat brain at 25 to 35 uCi, iv after 1 hr postinjection by […]; assay type: ADME, organism-based; details: in vivo; how it was run: as §1
[17] = system: Kidney; experiment: Drug uptake in Sprague-Dawley rat kidney at 25 to 35 uCi, iv after 30 mins postinjection by […]; assay type: ADME, organism-based; details: in vivo, 0.5 h; how it was run: as §1
[18] = system: Striatum; experiment: Drug uptake in Sprague-Dawley rat brain striatum at 25 to 35 uCi, iv after 5 mins postinjection by […]; assay type: ADME, organism-based; details: in vivo; how it was run: as §1
[19] = system: Bone; experiment: Drug uptake in Sprague-Dawley rat bone at 25 to 35 uCi, iv after 5 mins postinjection by […]; assay type: ADME, organism-based, Bone element; details: in vivo; how it was run: as §1
[20] = system: Muscle tissue; experiment: Drug uptake in Sprague-Dawley rat muscle at 25 to 35 uCi, iv after 2 hrs postinjection by […]; assay type: ADME, organism-based; details: in vivo; how it was run: as §1
[21] = system: Liver; experiment: Drug uptake in Sprague-Dawley rat liver at 25 to 35 uCi, iv after 1 hr postinjection by […]; assay type: ADME, organism-based; details: in vivo; how it was run: as §1
[22] = system: Hippocampus; experiment: Drug uptake in Sprague-Dawley rat brain hippocampus at 25 to 35 uCi, iv after 5 mins postinjection by […]; assay type: ADME, organism-based; details: in vivo; how it was run: as §1
[23] = system: Blood; experiment: Drug uptake in Sprague-Dawley rat blood at 25 to 35 uCi, iv after 1 hr postinjection by […]; assay type: ADME, organism-based; details: in vivo; how it was run: as §1
[24] = system: Lung; experiment: Drug uptake in Sprague-Dawley rat lung at 25 to 35 uCi, iv after 2 hrs postinjection by […]; assay type: ADME, organism-based; details: in vivo; how it was run: as §1
[25] = system: Bone; experiment: Drug uptake in Sprague-Dawley rat bone at 25 to 35 uCi, iv after 30 mins postinjection by […]; assay type: ADME, organism-based, Bone element; details: in vivo, 0.5 h; how it was run: as §1
[26] = system: Bone; experiment: Drug uptake in Sprague-Dawley rat bone at 25 to 35 uCi, iv after 2 hrs postinjection by […]; assay type: ADME, organism-based, Bone element; details: in vivo; how it was run: as §1
[27] = system: Liver; experiment: Drug uptake in Sprague-Dawley rat liver at 25 to 35 uCi, iv after 30 mins postinjection by […]; assay type: ADME, organism-based; details: in vivo, 0.5 h; how it was run: as §1
[28] = system: Muscle tissue; experiment: Drug uptake in Sprague-Dawley rat muscle at 25 to 35 uCi, iv after 1 hr postinjection by […]; assay type: ADME, organism-based; details: in vivo; how it was run: as §1
[29] = Drug uptake in Sprague-Dawley rat fat at 25 to 35 uCi, iv after 5 mins postinjection by […]; assay type: ADME, organism-based, Adipose tissue; details: in vivo; how it was run: as §1
[30] = system: Liver; experiment: Drug uptake in Sprague-Dawley rat liver at 25 to 35 uCi, iv after 5 mins postinjection by […]; assay type: ADME, organism-based; details: in vivo; how it was run: as §1
[31] = system: Bone; experiment: Drug uptake in Sprague-Dawley rat bone at 25 to 35 uCi, iv after 1 hr postinjection by […]; assay type: ADME, organism-based, Bone element; details: in vivo; how it was run: as §1
[32] = system: Heart; experiment: Drug uptake in Sprague-Dawley rat heart at 25 to 35 uCi, iv after 5 mins postinjection by […]; assay type: ADME, organism-based; details: in vivo; how it was run: as §1
[33] = system: Blood; experiment: Drug uptake in Sprague-Dawley rat blood at 25 to 35 uCi, iv after 5 mins postinjection by […]; assay type: ADME, organism-based; details: in vivo; how it was run: as §1
[34] = system: Blood; experiment: Drug uptake in Sprague-Dawley rat blood at 25 to 35 uCi, iv after 30 mins postinjection by […]; assay type: ADME, organism-based; details: in vivo, 0.5 h; how it was run: as §1
[35] = system: Cortex; experiment: Drug uptake in Sprague-Dawley rat brain cortex at 25 to 35 uCi, iv after 5 mins postinjection by […]; assay type: ADME, organism-based; details: in vivo; how it was run: as §1
[36] = system: Brain; experiment: Drug uptake in Sprague-Dawley rat brain at 25 to 35 uCi, iv after 30 mins postinjection by […]; assay type: ADME, organism-based; details: in vivo, 0.5 h; how it was run: as §1
[37] = system: Heart; experiment: Drug uptake in Sprague-Dawley rat heart at 25 to 35 uCi, iv after 1 hr postinjection by […]; assay type: ADME, organism-based; details: in vivo; how it was run: as §1
[38] = Drug uptake in Sprague-Dawley rat fat at 25 to 35 uCi, iv after 1 hr postinjection by […]; assay type: ADME, organism-based, Adipose tissue; details: in vivo; how it was run: as §1
[39] = system: Lung; experiment: Drug uptake in Sprague-Dawley rat lung at 25 to 35 uCi, iv after 5 mins postinjection by […]; assay type: ADME, organism-based; details: in vivo; how it was run: as §1
[40] = system: Muscle tissue; experiment: Drug uptake in Sprague-Dawley rat muscle at 25 to 35 uCi, iv after 5 mins postinjection by […]; assay type: ADME, organism-based; details: in vivo; how it was run: as §1

Drug uptake [1]: 0.481 % ID/g
Drug uptake [2]: 1.339 % ID/g
Drug uptake [3]: 1.791 % ID/g
Drug uptake [4]: 0.02 % ID/g
Drug uptake [5]: 0.327 % ID/g
Drug uptake [6]: 0.109 % ID/g
Drug uptake [7]: 0.08 % ID/g
Drug uptake [8]: 0.047 % ID/g
Drug uptake [9]: 0.249 % ID/g
Drug uptake [10]: 2.018 % ID/g
Drug uptake [11]: 0.823 % ID/g
Drug uptake [12]: 0.207 % ID/g
Drug uptake [13]: 0.095 % ID/g
Drug uptake [14]: 0.743 % ID/g
Drug uptake [15]: 1.298 % ID/g
Drug uptake [16]: 0.124 % ID/g
Drug uptake [17]: 1.896 % ID/g
Drug uptake [18]: 0.911 % ID/g
Drug uptake [19]: 0.334 % ID/g
Drug uptake [20]: 0.035 % ID/g
Drug uptake [21]: 2.214 % ID/g
Drug uptake [22]: 0.837 % ID/g
Drug uptake [23]: 0.029 % ID/g
Drug uptake [24]: 0.199 % ID/g
Drug uptake [25]: 0.157 % ID/g
Drug uptake [26]: 0.138 % ID/g
Drug uptake [27]: 1.769 % ID/g
Drug uptake [28]: 0.056 % ID/g
Drug uptake [29]: 0.132 % ID/g
Drug uptake [30]: 1.506 % ID/g
Drug uptake [31]: 0.148 % ID/g
Drug uptake [32]: 0.321 % ID/g
Drug uptake [33]: 0.073 % ID/g
Drug uptake [34]: 0.037 % ID/g
Drug uptake [35]: 0.911 % ID/g
Drug uptake [36]: 0.226 % ID/g
Drug uptake [37]: 0.066 % ID/g
Drug uptake [38]: 0.241 % ID/g
Drug uptake [39]: 1.577 % ID/g
Drug uptake [40]: 0.091 % ID/g
SMILES: O=C(c1ccc([18F])cc1)C1CCN([C@@H]2Cc3ccccc3C[C@H]2O)CC1 (stereo in doubt; (-))
